Results from article PMC12709667 (Journal of Clinical Pharmacology, 2025).

Columns and labels:
[1] = In vitro blood/plasma partitioning; format: in vitro ADME; details: monkey, whole blood
Summary of the method: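 Test compound was added to rat, monkey or human whole blood and incubated, then centrifuged to obtain plasma. The plasma concentration was measured by LC-MS. It was compared with the concentration in directly spiked plasma of the same species.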

BCRP = target: T1, BCRP (Homo sapiens, UniProt Q9UNQ0); assay: ABC transporter inhibition, inside-out vesicles; format: in vitro ADME
T1 sequence (Q9UNQ0 1-655): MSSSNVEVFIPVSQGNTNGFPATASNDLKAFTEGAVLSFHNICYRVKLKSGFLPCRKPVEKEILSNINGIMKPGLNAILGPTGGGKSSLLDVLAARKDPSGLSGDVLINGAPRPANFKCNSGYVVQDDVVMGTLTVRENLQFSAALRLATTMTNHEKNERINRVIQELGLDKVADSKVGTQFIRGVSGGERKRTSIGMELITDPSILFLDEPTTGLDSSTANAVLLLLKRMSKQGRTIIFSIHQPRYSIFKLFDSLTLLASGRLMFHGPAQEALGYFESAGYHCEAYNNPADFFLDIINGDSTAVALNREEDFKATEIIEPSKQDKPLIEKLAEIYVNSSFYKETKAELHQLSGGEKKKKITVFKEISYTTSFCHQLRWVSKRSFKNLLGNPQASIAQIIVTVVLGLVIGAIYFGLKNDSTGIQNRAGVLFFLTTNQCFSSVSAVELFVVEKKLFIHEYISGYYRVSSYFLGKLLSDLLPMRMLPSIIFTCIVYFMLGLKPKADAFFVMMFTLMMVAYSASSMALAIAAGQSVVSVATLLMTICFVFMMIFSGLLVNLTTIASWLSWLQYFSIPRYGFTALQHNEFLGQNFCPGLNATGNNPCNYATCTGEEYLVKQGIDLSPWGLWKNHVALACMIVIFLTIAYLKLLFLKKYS
Summary of the method: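 Inhibition of human BCRP transport was measured in inside-out membrane vesicles prepared from cells overexpressing the human ABC transporter.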

CYP2B6 = format: in vitro ADME, human; details: up to 10 µM, three donors
UGT1A1 = target: T2, UGT1A1 (Homo sapiens, UniProt P22309); assay: DDI perpetrator study: dolutegravir probe; format: in vivo; details: miricorilant 400 mg once daily as perpetrator
T2 sequence (P22309 26-533): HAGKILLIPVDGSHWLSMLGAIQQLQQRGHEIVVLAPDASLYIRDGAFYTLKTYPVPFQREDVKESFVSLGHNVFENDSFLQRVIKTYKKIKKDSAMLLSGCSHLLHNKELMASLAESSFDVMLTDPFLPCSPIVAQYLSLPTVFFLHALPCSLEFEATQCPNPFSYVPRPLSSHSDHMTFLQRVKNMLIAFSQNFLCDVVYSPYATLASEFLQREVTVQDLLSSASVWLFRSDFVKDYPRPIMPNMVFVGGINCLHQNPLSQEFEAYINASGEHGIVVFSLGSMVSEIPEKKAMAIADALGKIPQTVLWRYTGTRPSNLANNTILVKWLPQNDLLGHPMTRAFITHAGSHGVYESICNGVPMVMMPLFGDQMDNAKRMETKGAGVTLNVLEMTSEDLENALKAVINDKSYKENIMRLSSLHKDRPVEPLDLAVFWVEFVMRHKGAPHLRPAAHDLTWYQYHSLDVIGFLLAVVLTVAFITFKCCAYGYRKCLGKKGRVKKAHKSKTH

CYP2C8 = target: T3, CYP2C8 (Homo sapiens, UniProt P10632); assay: DDI perpetrator study: repaglinide probe; format: in vivo; details: miricorilant 400 mg once daily as perpetrator
T3 sequence (P10632 1-490): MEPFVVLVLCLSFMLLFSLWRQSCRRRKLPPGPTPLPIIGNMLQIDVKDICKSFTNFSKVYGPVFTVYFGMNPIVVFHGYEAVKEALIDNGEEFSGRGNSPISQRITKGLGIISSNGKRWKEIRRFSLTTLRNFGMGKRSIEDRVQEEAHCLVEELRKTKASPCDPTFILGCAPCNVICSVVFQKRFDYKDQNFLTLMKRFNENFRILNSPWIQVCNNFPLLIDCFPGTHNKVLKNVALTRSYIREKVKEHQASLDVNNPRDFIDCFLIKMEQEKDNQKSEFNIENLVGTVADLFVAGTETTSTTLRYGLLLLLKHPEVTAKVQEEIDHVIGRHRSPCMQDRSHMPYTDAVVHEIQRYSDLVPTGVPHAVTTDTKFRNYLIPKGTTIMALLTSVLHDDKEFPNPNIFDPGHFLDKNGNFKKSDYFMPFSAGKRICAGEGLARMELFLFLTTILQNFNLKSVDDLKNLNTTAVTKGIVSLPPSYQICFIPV

CYP1A2 = format: in vitro ADME, human; details: up to 10 µM, three donors
[2] = First-in-human study, single ascending dose; format: in vivo
OATP1B3 = target: T4, OATP1B3 (Homo sapiens, UniProt Q9NPD5); assay: Transporter substrate assessment; format: in vitro ADME
T4 sequence (Q9NPD5 1-702): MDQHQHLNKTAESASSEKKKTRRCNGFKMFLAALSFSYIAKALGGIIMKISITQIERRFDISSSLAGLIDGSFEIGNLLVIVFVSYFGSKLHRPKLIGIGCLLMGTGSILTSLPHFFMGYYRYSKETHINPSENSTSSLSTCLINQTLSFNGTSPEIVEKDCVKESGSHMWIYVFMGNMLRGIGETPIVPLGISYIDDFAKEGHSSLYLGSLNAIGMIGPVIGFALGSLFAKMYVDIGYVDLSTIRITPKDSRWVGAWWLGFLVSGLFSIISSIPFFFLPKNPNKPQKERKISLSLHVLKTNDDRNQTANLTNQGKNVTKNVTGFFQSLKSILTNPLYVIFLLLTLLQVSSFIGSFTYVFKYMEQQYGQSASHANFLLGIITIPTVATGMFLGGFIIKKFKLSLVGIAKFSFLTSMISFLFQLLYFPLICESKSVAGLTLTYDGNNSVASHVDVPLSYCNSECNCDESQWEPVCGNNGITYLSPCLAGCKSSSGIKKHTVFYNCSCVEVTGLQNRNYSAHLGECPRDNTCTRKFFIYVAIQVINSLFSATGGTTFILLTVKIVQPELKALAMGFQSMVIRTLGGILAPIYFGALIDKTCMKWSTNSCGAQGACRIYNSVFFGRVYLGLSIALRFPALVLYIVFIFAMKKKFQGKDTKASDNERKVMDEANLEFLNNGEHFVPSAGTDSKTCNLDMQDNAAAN

CYP3A4 = format: in vitro ADME, human; details: up to 10 µM

SMILES: O=c1[nH]c(=O)c(Cc2cccc(C(F)(F)F)c2)c([C@H]2CC[C@H](c3ccccc3)CC2)[nH]1 [miricorilant]
- blood plasma ratio [1]: 0.83
- IC50 (BCRP): 480 nM
- induction of CYP2B6 (CYP2B6): no induction
- clinical inhibition of UGT1A1 (UGT1A1): does not inhibit
- clinical inhibition of CYP2C8 (CYP2C8): strong inhibitor
- induction of CYP1A2 (CYP1A2): no induction
- increase in AUC0‐last, fed versus fasted ([2]; 900 mg SDD suspension): approximately 3.34 fold
- increase in Cmax, fed versus fasted ([2]; 900 mg SDD suspension): approximately 2.45 fold
- increase in AUC on administration with food ([2]; Discussion, dose and formulation not stated): 2.3 fold
- half-life ([2]; human, plasma, oral, half‐life, single doses, healthy subjects): ~20 h
- Substrate of OATP1B3 (OATP1B3): not a substrate
- highest observed CYP3A4 induction (CYP3A4; one of three donors, concentration-dependent): 6.5 fold
- CYP3A4 induction (CYP3A4; two of three donors): no indication of CYP3A4 induction
